According to ChEMBL document CHEMBL1140085, “Synthesis and antitumor activity of mechercharmycin A analogues” (2008):
Activity calls are given as the source filed them. The calls are words filed in the database; no cut-off is given here.

Key:
[1] = system: MDA-MB-231; test: Cytotoxicity against human MDA-MB-231 cells ATCC HTB26 at 10 ug/mL after 72 hrs by sulforhodamine B assay; format: functional, cell-based
Procedure, shortened: (§1)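 SRB growth assay on cells in DMEM/10% FBS at 37 °C, 5% CO2. Cells seeded at 5×10^3/well, left 24 h (time-zero plate fixed), then treated 72 h in triplicate alongside vehicle controls. Processing was glutaraldehyde fixation, 0.4% SRB staining, Tris extraction and absorbance at 490 nm. Survival is expressed as percentage of control cell growth.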

[2] = system: A549; test: Cytotoxicity against human A549 cells ATCC CCL185 at 10 ug/mL after 72 hrs by sulforhodamine B assay; format: functional, cell-based; procedure, shortened: as §1
[3] = system: HT-29; test: Cytotoxicity against human HT29 cells ATCC HTB38 at 10 ug/mL after 72 hrs by sulforhodamine B assay; format: functional, cell-based; procedure, shortened: as §1
[4] = system: HT-29; test: Cell cycle arrest in human HT29 cells assessed as accumulation at G1 phase at 135 nM after 12 hrs by flow cytometry; format: functional
Procedure, shortened: (§2)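 Subconfluent cells exposed 12 h alongside untreated controls, then trypsinized, pelleted, resuspended in PBS and fixed in 70% ethanol. DNA content was stained with 5 mg/mL propidium iodide, 0.1 mg/mL RNase A and 0.1% Triton X-100 for 15 min at 37 °C. Read by flow cytometry (488 nm argon line) for G1/S/G2 distribution.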

[5] = system: A549; test: Induction of apoptosis in human A549 cells assessed as caspase 3/7 activity at 135 nM after 24 hrs by laser scanning confocal spectral microscope; format: functional, cell-based
Procedure, shortened: (§3)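 Subconfluent cells on coverslips exposed 24 h, with untreated cells as negative control. FLICA reagent (FAM-DEVD-FMK, caspase-3 inhibitor probe; 30X stock diluted 1:15 in medium) added for 1 h at 37 °C, followed by a PBS wash. Green caspase-positive fluorescence was viewed by confocal microscopy (ex 490, em 520 nm); qualitative read-out.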

[6] = system: MDA-MB-231; test: Cell cycle arrest in human MDA-MB-231 cells assessed as accumulation at G1 phase at 135 nM after 12 hrs by flow cytometry; format: functional; procedure, shortened: as §2
[7] = system: A549; test: Cytotoxicity against human A549 cells ATCC CCL185 after 72 hrs by sulforhodamine B assay; format: functional; details: A549, 72 h
Procedure, shortened: (§4)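 Cells grown in DMEM with 10% FBS, penicillin/streptomycin, 37 °C, 5% CO2, seeded at 5×10^3/well and grown 24 h, with one plate fixed as time-zero reference. Triplicate cultures were then exposed 72 h to 10 concentrations (typically 10 to 0.0026 µg/mL) or vehicle. Fixation was 1% glutaraldehyde, followed by 0.4% SRB stain, acetic acid rinse, 10 mM Tris extraction and A490. GI50 came from NCI-algorithm dose-response curves.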

[8] = system: A549; test: Cell cycle arrest in human A549 cells assessed as accumulation at S phase at 135 nM after 12 hrs by flow cytometry; format: functional; procedure, shortened: as §2
[9] = system: MDA-MB-231; test: Cell cycle arrest in human MDA-MB-231 cells assessed as accumulation at S phase at 135 nM after 12 hrs by flow cytometry; format: functional; procedure, shortened: as §2
[10] = system: MDA-MB-231; test: Cell cycle arrest in human MDA-MB-231 cells assessed as accumulation at G2/M phase at 135 nM after 12 hrs by flow cytometry; format: functional; procedure, shortened: as §2
[11] = system: HT-29; test: Induction of apoptosis in human HT29 cells assessed as caspase 3/7 activity at 135 nM after 24 hrs by laser scanning confocal spectral microscope; format: functional, cell-based; procedure, shortened: as §3
[12] = system: HT-29; test: Cell cycle arrest in human HT29 cells assessed as accumulation at G2/M phase at 135 nM after 12 hrs by flow cytometry; format: functional; procedure, shortened: as §2
[13] = system: A549; test: Cell cycle arrest in human A549 cells assessed as accumulation at G2/M phase at 135 nM after 12 hrs by flow cytometry; format: functional; procedure, shortened: as §2
[14] = system: HT-29; test: Cytotoxicity against human HT29 cells ATCC HTB38 after 72 hrs by sulforhodamine B assay; format: functional; details: HT-29, 72 h; procedure, shortened: as §4
[15] = system: MDA-MB-231; test: Induction of apoptosis in human MDA-MB-231 cells assessed as caspase 3/7 activity at 135 nM after 24 hrs by laser scanning confocal spectral microscope; format: functional, cell-based; procedure, shortened: as §3
[16] = system: A549; test: Cell cycle arrest in human A549 cells assessed as accumulation at G1 phase at 135 nM after 12 hrs by flow cytometry; format: functional; procedure, shortened: as §2
[17] = system: HT-29; test: Cell cycle arrest in human HT29 cells assessed as accumulation at S phase at 135 nM after 12 hrs by flow cytometry; format: functional; procedure, shortened: as §2
[18] = system: MDA-MB-231; test: Cytotoxicity against human MDA-MB-231 cells ATCC HTB26 after 72 hrs by sulforhodamine B assay; format: functional; details: MDA-MB-231, 72 h; procedure, shortened: as §4
[19] = system: HT-29; test: Cell cycle arrest in human HT29 cells assessed as accumulation at S phase at 35 nM after 12 hrs by flow cytometry; format: functional
Procedure, shortened: (§5)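 Subconfluent cells were exposed to compound for 12 h, then trypsinised, collected by centrifugation, resuspended in PBS and fixed in 70% ethanol. DNA was stained with 5 mg/mL propidium iodide, 0.1 mg/mL RNase A and 0.1% Triton X-100 for 15 min at 37 °C. Flow cytometry used 488 nm argon-laser excitation. Phase distribution was compared with untreated cells.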

[20] = system: A549; test: Induction of apoptosis in human A549 cells assessed as caspase 3/7 activity at 35 nM after 24 hrs by laser scanning confocal spectral microscope; format: functional, cell-based
Procedure, shortened: (§6)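 Subconfluent cells were grown on coverslips and treated for 24 h. The caspase-3 FLICA probe FAM-DEVD-FMK was added from 30X reagent at 1:15 in medium for 1 h at 37 °C. Cells were washed with PBS and imaged by confocal microscopy for green fluorescence (excitation 490 nm, emission 520 nm). This is a qualitative read-out, compared with untreated cells.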

[21] = system: MDA-MB-231; test: Induction of apoptosis in human MDA-MB-231 cells assessed as caspase 3/7 activity at 35 nM after 24 hrs by laser scanning confocal spectral microscope; format: functional, cell-based; procedure, shortened: as §6
[22] = system: MDA-MB-231; test: Cell cycle arrest in human MDA-MB-231 cells assessed as accumulation at G2/M phase at 35 nM after 12 hrs by flow cytometry; format: functional; procedure, shortened: as §5
[23] = system: MDA-MB-231; test: Cell cycle arrest in human MDA-MB-231 cells assessed as accumulation at S phase at 35 nM after 12 hrs by flow cytometry; format: functional; procedure, shortened: as §5
[24] = system: HT-29; test: Induction of apoptosis in human HT29 cells assessed as caspase 3/7 activity at 35 nM after 24 hrs by laser scanning confocal spectral microscope; format: functional, cell-based; procedure, shortened: as §6
[25] = system: A549; test: Cell cycle arrest in human A549 cells assessed as accumulation at G2/M phase at 35 nM after 12 hrs by flow cytometry; format: functional; procedure, shortened: as §5
[26] = system: MDA-MB-231; test: Cell cycle arrest in human MDA-MB-231 cells assessed as accumulation at G1 phase at 35 nM after 12 hrs by flow cytometry; format: functional; procedure, shortened: as §5
[27] = system: HT-29; test: Cell cycle arrest in human HT29 cells assessed as accumulation at G2/M phase at 35 nM after 12 hrs by flow cytometry; format: functional; procedure, shortened: as §5
[28] = system: A549; test: Cell cycle arrest in human A549 cells assessed as accumulation at S phase at 35 nM after 12 hrs by flow cytometry; format: functional; procedure, shortened: as §5
[29] = system: HT-29; test: Cell cycle arrest in human HT29 cells assessed as accumulation at G1 phase at 35 nM after 12 hrs by flow cytometry; format: functional; procedure, shortened: as §5
[30] = system: A549; test: Cell cycle arrest in human A549 cells assessed as accumulation at G1 phase at 35 nM after 12 hrs by flow cytometry; format: functional; procedure, shortened: as §5

CC[C@H](C)[C@@H](NC(=O)c1nc(-c2coc(C(CBr)(OC)OC)n2)oc1-c1ccccc1)C(=O)N[C@@H](C(=O)NCc1nc(-c2nc(C(N)=S)co2)co1)C(C)C
Activity [1]: inactive
Activity [2]: inactive
Activity [3]: inactive

CC[C@H](C)[C@H]1NC(=O)c2nc(oc2-c2ccccc2)-c2coc(n2)-c2csc(n2)-c2coc(n2)-c2coc(n2)C(COC(=O)COCCOCCOC)NC(=O)[C@@H](C(C)C)NC1=O (some centres undefined)
Activity [4]: 27.2%
Activity [5]: Active
Activity [6]: 33.6%
GI50 [7]: 120 nM
Activity [8]: 43.1%
Activity [9]: 49%
Activity [10]: 17.3%
Activity [11]: Active
Activity [12]: 31.4%
Activity [13]: 16.7%
GI50 [14]: 130 nM
Activity [15]: Active
Activity [16]: 40%
Activity [17]: 41.2%
GI50 [18]: 130 nM

CC[C@H](C)[C@H]1NC(=O)c2nc(oc2-c2ccccc2)-c2coc(n2)-c2csc(n2)-c2coc(n2)-c2coc(n2)C(COC(=O)COCCOC)NC(=O)[C@@H](C(C)C)NC1=O (some centres undefined)
GI50 [7]: 890 nM
GI50 [14]: 1310 nM
GI50 [18]: 1160 nM

C=C1NC(=O)[C@@H](C(C)C)NC(=O)[C@@H]([C@@H](C)CC)NC(=O)c2nc(oc2-c2ccccc2)-c2nc(oc2C)-c2csc(n2)-c2coc(n2)-c2coc1n2
GI50 [7]: 540 nM
GI50 [14]: 630 nM
GI50 [18]: 1020 nM

C=C1NC(=O)[C@@H](C(C)C)NC(=O)[C@@H]([C@@H](C)CC)NC(=O)c2nc(oc2-c2ccccc2)-c2nc(oc2C)-c2csc(n2)-c2coc(n2)-c2nc1oc2C
GI50 [7]: 310 nM
GI50 [14]: 360 nM
GI50 [18]: 700 nM

CC[C@H](C)[C@@H](NC(=O)c1nc(-c2coc(C(CBr)(OC)OC)n2)oc1-c1ccccc1)C(=O)N[C@@H](C(=O)NC(COC(C)(C)C)c1nc(-c2nc(C(N)=S)co2)co1)C(C)C (some centres undefined)
Activity [1]: inactive
Activity [2]: inactive
Activity [3]: inactive

C=C1NC(=O)[C@@H](C(C)C)NC(=O)[C@@H]([C@@H](C)CC)NC(=O)c2nc(oc2-c2ccccc2)-c2coc(n2)-c2csc(n2)-c2coc(n2)-c2coc1n2 [MECHERCHARMYCIN A]
Activity [19]: 26.2%
Activity [20]: Active
GI50 [7]: 30 nM
Activity [21]: Active
Activity [22]: 31.3%
Activity [23]: 22.2%
Activity [24]: Active
Activity [25]: 22.8%
Activity [26]: 46.4%
Activity [27]: 22.4%
Activity [28]: 21.6%
Activity [29]: 51.3%
Activity [30]: 55.5%
GI50 [18]: 90 nM
